These results are taken from ChEMBL document CHEMBL2331469, “Discovery and Preliminary SAR of Arylpiperazines as Novel, Brainpenetrant Antiprion Compounds” (ACS Med Chem Lett, 2013).

Series [1] deals with N2a-cl3. Kind of series: Antiprion activity against sheep RML prion protein-infected in mouse ScN2a-cl3 cells assessed as reduction of PrPSc level after 5 days by ELISA relative to control. Format: cell-based. Also noted: concentration or dose not given beside the values. The note with it: Ovis aries, dose or concentration not given here. Background: ELISA stands for enzyme-linked immunosorbent assay.

Series [2] in a line: Cytotoxicity against mouse ScN2a-cl3 cells assessed as cell viability after 5 days by calcein cell viability assay. The note with it: n2a-cl3, 120 h, read-out: LC50 (the source's name). Format: cell-based. Put shortly: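 Viability of RML prion-infected ScN2a-cl3 cells was read with the fluorescent probe calcein-AM. It was run alongside each PrPSc ELISA EC50 measurement to rule out cytotoxicity, and LC50 was derived from 3 tests.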

Series [3] in a line: Antiprion activity against sheep RML prion protein-infected in mouse ScN2a-cl3 cells assessed as reduction of PrPSc level after 5 days by ELISA. Format: cell-based. The conditions noted are these: Ovis aries, N2a-cl3, 120 h. Put shortly: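 RML prion-infected murine neuroblastoma ScN2a-cl3 cells. PrPSc levels were measured by ELISA, and EC50 was derived from 3 tests. Cell viability was run alongside each EC50 measurement in the same cells using calcein-AM fluorescence, to exclude cytotoxicity.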

Series [4] can be described thus: (§1) Cmax in wild type FVB mouse plasma at 10 mg/kg, po by LC-MS analysis. Format: ADME, organism-based. Also noted: dose 10 mg/kg, route oral. The conditions noted are these: FVB, plasma.
In series [5] the test system is Liver microsomes. The experiment in a line: Metabolic stability in human liver microsomes assessed as half life by LC-MS analysis. Format: ADME, Microsome. A general note: Microsomes from liver hold many membrane-bound enzymes, among them those of drug oxidation.
Series [6] is described as follows: AUC (0 to 6 hrs) in wild type FVB mouse plasma at 10 mg/kg, po by LC-MS analysis. Format: ADME, organism-based. Also noted: time < 6 hr, dose 10 mg/kg, route oral.
A short description of series [7]: Cmax in wild type FVB mouse brain at 10 mg/kg, po by LC-MS analysis. Format: ADME, organism-based. Also noted: dose 10 mg/kg, route oral.
Series [8] can be described thus: (§2) AUC (0 to 6 hrs) in wild type FVB mouse brain at 10 mg/kg, po by LC-MS analysis. Details: time < 6 hr, dose 10 mg/kg, route oral. Format: ADME, organism-based. The conditions noted are these: FVB, brain.
The subject of series [9] is Liver. The experiment in a line: Metabolic stability in mouse liver microsomes assessed as half life by LC-MS analysis. Format: ADME, Microsome.
The subject of series [10] is Plasma. The description is as §1. Format: ADME, organism-based. Details: dose 10 mg/kg, route oral. The note with it: in vivo.
Series [11] has as its system Brain. Described as §2. Format: ADME, organism-based. Details: time < 6 hr, dose 10 mg/kg, route oral. The conditions noted are these: in vivo, 6 h.

Broadly, the inhibition is the percentage by which the read-out fell short of the control. As for `Clc1cccc(N2CCN(Cc3cc(Br)cs3)CC2)c1`, the inhibition in series [1] stood at 34%.

As a reminder, the EC50 is the concentration needed to bring the measured effect to its halfway point. As to `c1csc(CN2CCN(c3ccc(-c4nc5ccccc5o4)cc3)CC2)c1`, the CC50 in series [2] was greater than 10 µM. The EC50 in [3] was found to be 4.2 µM.

Take `Clc1cccc(N2CCN(Cc3ccco3)CC2)c1`: in series [1], the inhibition turned out to be 6%.

Consider `Clc1cccc(N2CCN(Cc3ccccc3)CC2)c1`, for which the inhibition in series [1] stood at 7%.

For `Clc1cccc(N2CCN(Cc3cccnc3)CC2)c1`, the inhibition in [1] worked out at 4%. Also, the concentration for a half-maximal effect (EC50) in series [3] is greater than 32 µM.

As a reminder, the Cmax is the peak of the concentration-time curve. For orientation: AUC(0-t) means the area under the concentration-time curve up to a stated or last time point. For `COc1ccc(CN2CCN(c3ccc(-c4nc5ccccc5o4)cc3)CC2)cn1`, the CC50 in series [2] was greater than 10 µM. Moreover, the Cmax in series [4] came out at 700 nM; in series [7], 1600 nM. Further, the results for the t1/2 in series [5] and in [9] were greater than 60 min and 25.2 min, respectively. In addition, the values for the AUC(0-t) at 6 h in series [6] and in series [8] were 1.1 µM·h and 3 µM·h, respectively. Besides, the EC50 in series [3] is 1.1 µM.

With `c1ccc(N2CCN(Cc3cccnc3)CC2)cc1`, in [1], the inhibition was 4%.

For the compound `COc1ccc(N2CCN(Cc3cccs3)CC2)cc1`, in series [1], the inhibition turned out to be 16%.

In the case of `CC(=O)c1ccc(N2CCN(Cc3sccc3C)CC2)cc1`, the inhibition in series [1] was 78%.

In the case of `Fc1ccc(N2CCN(Cc3cccnc3)CC2)cc1`, in series [1], the inhibition was 27%. In addition, the EC50 in series [3] is greater than 32 µM.

For `c1ccc(CN2CCN(c3ccccc3)CC2)cc1`, the inhibition in [1] was 5%.

On to `COc1ccccc1N1CCN(Cc2cccnc2)CC1`, for which the EC50 in [3] is greater than 32 µM.

As a reminder, the AUC is the area under the concentration-time curve, a measure of exposure. With `c1cncc(CN2CCN(c3ccc(-c4nc5ccccc5s4)cc3)CC2)c1`, the CC50 in [2] is greater than 10 µM. The Cmax in [10] was 600 nM; in series [7] it was 3000 nM. Also, the t1/2 in [5] was found to be 34.3 min; in [9] it was 17.3 min. The AUC(0-t) at 6 h in [6] is 2.7 µM·h. Moreover, the 50% effective concentration (EC50) in [3] came to 0.4 µM. The compound also registered an AUC in series [11] of 14.4 µM·h.

Take `Fc1ccc(N2CCN(Cc3ccccc3)CC2)cc1`: in series [1], the inhibition was 7%.

Take `c1cncc(CN2CCN(c3ccc(-c4nc5ccccc5o4)cc3)CC2)c1`: the CC50 in [2] was greater than 10 µM. Further, the results for the maximum concentration (Cmax) in series [4] and in series [7] were 900 nM and 3600 nM, respectively. For the same compound, the t1/2 in series [5] is 50.2 min; in [9] it was 9.2 min. The same compound returned an AUC(0-t) at 6 h in series [6] of 4.2 µM·h. In series [3], the concentration for a half-maximal effect (EC50) came out at 0.3 µM. In [11], this compound gave an AUC of 14.2 µM·h.

With `Clc1ccc(N2CCN(Cc3cccnc3)CC2)cc1`, the inhibition in [1] was determined as 0%.

Regarding `Cc1ccc(CN2CCN(c3ccc(-c4nc5ccccc5o4)cc3)CC2)o1`, in [2], the CC50 is greater than 10 µM. For the same compound, in series [3], the EC50 came out at 3.3 µM.

On to `Clc1ccc(N2CCN(Cc3ccc(Br)s3)CC2)cc1`, for which, in series [1], the inhibition is 12%.

Turning to `Fc1ccc(CN2CCN(c3ccc(-c4nc5ccccc5o4)cc3)CC2)cn1`, the CC50 in [2] is greater than 10 µM. Further, the t1/2 in series [5] was found to be 43.6 min; in series [9] it was 7.3 min. Also, in series [6], the area under the curve AUC(0-t) at 6 h came to 1.2 µM·h. In addition, the Cmax in [7] worked out at 400 nM. Moreover, the concentration giving a half-maximal response (EC50) in series [3] came to 0.4 µM. Further, in series [11], the AUC is 1.3 µM·h.

Turning to `COc1ccc(N2CCN(Cc3ccc(Br)o3)CC2)cc1`, the inhibition in [1] was 6%.

On to `CC(=O)c1ccc(N2CCN(Cc3ccccc3)CC2)cc1`, for which the inhibition in series [1] worked out at 94%. In series [3], the EC50 stood at 0.71 µM.

For the compound `COc1cccc(N2CCN(Cc3cccnc3)CC2)c1`, the 50% effective concentration (EC50) in series [3] was greater than 32 µM.

As for `Cc1ccc(CN2CCN(c3ccc(-c4nc5ccccc5o4)cc3)CC2)cn1`, the CC50 in [2] is greater than 10 µM. The EC50 in [3] was greater than 10 µM.

Regarding `CC(=O)c1ccc(N2CCN(Cc3cccnc3)CC2)cc1`, in [1], the inhibition stood at 73%.

For `COc1ccc(N2CCN(Cc3cccnc3)CC2)cc1`, in [1], the inhibition was 10%. Besides, in [3], the EC50 is greater than 32 µM.

Regarding `Cc1ccc(CN2CCN(c3ccc(-c4ncco4)cc3)CC2)o1`, the CC50 in series [2] is greater than 10 µM. Moreover, the EC50 in [3] was greater than 10 µM.

For the compound `Fc1ccccc1N1CCN(Cc2cccnc2)CC1`, in series [3], the EC50 was greater than 32 µM.

For `c1csc(CN2CCN(c3ccc(-c4ncco4)cc3)CC2)c1`, the CC50 in series [2] is greater than 10 µM. Besides, the EC50 in series [3] was greater than 10 µM.

Consider `COc1ccc(N2CCN(Cc3ccccc3)CC2)cc1`, for which, in series [1], the inhibition worked out at 7%.

In the case of `CC(=O)c1ccc(N2CCN(Cc3ccco3)CC2)cc1`, the inhibition in [1] amounted to 96%.

Consider `Clc1ccc(N2CCN(Cc3ccccc3)CC2)cc1`, for which, in series [1], the inhibition worked out at 6%.

In the case of `CC(=O)c1ccc(N2CCN(Cc3ccc(C)o3)CC2)cc1`, in [1], the inhibition was 78%. In series [3], the EC50 turned out to be 4.62 µM.

In the case of `c1cncc(CN2CCN(c3ccc(-c4ncco4)cc3)CC2)c1`, in series [2], the CC50 was greater than 10 µM. For the same compound, the half-maximal effective concentration (EC50) in [3] was greater than 10 µM.

For `CC(=O)c1ccc(N2CCN(Cc3cccs3)CC2)cc1`, the inhibition in series [1] was 91%. In series [3], the 50% effective concentration (EC50) was found to be 1.95 µM.

Regarding `Clc1ccc(N2CCN(Cc3ccco3)CC2)cc1`, the inhibition in [1] was 13%.
